From ChEMBL document CHEMBL1671761, “Preclinical characterization of BI 201335, a C-terminal carboxylic acid inhibitor of the hepatitis C virus NS3-NS4A protease” (Antimicrob Agents Chemother, 2010)

Key:
[1] = biological target: D(2) dopamine receptor (Homo sapiens) (UniProt P14416); experiment: Inhibition of human dopamine receptor 2s at 10 uM
Caspase-1 (Homo sapiens) = Caspase-1 (Homo sapiens) (UniProt P29466); experiment: Inhibition of human caspase-1 at 10 uM
Homo sapiens = organism: Homo sapiens; experiment: Inhibition of human tryptase at 10 uM
[2] = biological target: Beta-secretase 1 (Homo sapiens) (UniProt P56817); experiment: Inhibition of human recombinant BACE-1 at 10 uM
Chain of Beta-secretase 1 (Homo sapiens) (P56817 whole entry): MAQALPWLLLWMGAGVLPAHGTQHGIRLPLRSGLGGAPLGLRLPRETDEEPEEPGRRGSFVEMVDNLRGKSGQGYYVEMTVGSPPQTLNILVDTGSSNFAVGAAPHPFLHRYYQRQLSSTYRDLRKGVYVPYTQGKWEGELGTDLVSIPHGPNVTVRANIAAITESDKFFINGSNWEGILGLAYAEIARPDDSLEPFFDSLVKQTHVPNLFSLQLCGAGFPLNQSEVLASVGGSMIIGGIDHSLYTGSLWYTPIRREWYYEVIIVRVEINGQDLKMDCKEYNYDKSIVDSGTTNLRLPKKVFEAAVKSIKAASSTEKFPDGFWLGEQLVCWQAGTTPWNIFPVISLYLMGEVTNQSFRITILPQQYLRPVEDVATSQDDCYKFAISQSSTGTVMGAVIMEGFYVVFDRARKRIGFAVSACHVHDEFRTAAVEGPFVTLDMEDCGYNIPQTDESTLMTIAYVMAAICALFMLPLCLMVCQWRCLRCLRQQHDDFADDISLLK

[3] = biological target: Cathepsin G (Homo sapiens) (UniProt P08311); experiment: Inhibition of human cathepsin G at 10 uM
Chain of Cathepsin G (Homo sapiens) (P08311 whole entry): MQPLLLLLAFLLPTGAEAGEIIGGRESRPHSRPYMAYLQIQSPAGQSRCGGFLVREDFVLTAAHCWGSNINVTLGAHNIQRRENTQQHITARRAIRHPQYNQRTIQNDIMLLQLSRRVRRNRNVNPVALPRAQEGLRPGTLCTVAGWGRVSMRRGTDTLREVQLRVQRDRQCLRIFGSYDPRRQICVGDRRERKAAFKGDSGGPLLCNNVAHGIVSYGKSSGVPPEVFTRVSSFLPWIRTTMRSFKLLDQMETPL

[4] = Cmax in Sprague-Dawley rat at 5 mg/kg, po; type: ADME, organism-based, Sparague-Dawley; design: dose 5 mg/kg, route oral; conditions: in vivo
In short: (§1)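 Single oral dose of 5 mg/kg in 0.5% Methocel with 0.3% Tween 80 (10 ml/kg) to fasted male animals: Sprague-Dawley rats (275-300 g, overnight fast with 10% dextrose water), rhesus monkeys, beagle dogs. Rat blood from cannulated carotid at 0-8 h, pooled from 3 rats per time point; monkey/dog n=3. Plasma solid-phase extracted, LC-MS/MS at m/z 869.3; noncompartmental analysis.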

[5] = Cmax in dog at 5 mg/kg, po; type: ADME, organism-based, Canis lupus familiaris; design: dose 5 mg/kg, route oral; conditions: in vivo; in short: as §1
Trypsin (Homo sapiens) = Trypsin (Homo sapiens) (UniProt P07477+P07478+P35030); experiment: Inhibition of human trypsin at 10 uM; type: protein assay
Huh-7 = experiment: Cytotoxicity activity against human HuH7 cells by MTT assay; type: functional
In short: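 MTT assay in proliferating Huh-7 cells exposed 72 h to serial inhibitor dilutions; formazan read at 570 nm. CC50 taken from percent inhibition.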

[6] = biological target: Acetylcholinesterase (Homo sapiens) (UniProt P22303); experiment: Inhibition of human acetylcholinesterase at 10 uM
Chain of Acetylcholinesterase (Homo sapiens) (P22303 whole entry): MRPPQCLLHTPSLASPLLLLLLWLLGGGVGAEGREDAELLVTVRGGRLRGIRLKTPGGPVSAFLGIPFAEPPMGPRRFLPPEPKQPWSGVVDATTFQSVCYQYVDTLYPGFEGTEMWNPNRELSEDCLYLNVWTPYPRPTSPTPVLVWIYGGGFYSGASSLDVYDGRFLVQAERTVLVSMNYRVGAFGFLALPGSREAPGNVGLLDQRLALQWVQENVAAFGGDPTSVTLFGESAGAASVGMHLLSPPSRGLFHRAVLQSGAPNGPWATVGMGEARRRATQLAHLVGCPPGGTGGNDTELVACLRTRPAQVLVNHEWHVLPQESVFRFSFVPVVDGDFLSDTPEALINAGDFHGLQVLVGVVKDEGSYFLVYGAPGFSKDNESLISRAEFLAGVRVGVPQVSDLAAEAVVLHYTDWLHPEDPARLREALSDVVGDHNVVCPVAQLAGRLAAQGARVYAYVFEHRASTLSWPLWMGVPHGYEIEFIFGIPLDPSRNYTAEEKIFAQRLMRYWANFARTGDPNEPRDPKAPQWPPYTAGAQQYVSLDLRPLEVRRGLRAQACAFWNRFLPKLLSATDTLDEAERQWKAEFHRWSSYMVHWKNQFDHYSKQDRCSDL

Hepatitis C virus = experiment: Antiviral activity against HCV 2a infected in Huh7 cells assessed as inhibition of viral replication after 72 hrs by RT-PCR; type: functional, organism-based, Hepacivirus hominis; conditions: genotype 2a, Huh-7, 72 h
In short: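 Infectious JFH1 virus (cell culture-adapted, core K74T and NS5A C2441S) was produced by transfecting transcribed RNA into Huh-7.5 cells. Huh-7.5 cells (1×10^4/well, seeded 24 h before) were infected with virus plus a nine-concentration compound series in 0.5% DMSO for 72 h. HCV RNA was quantified by real-time RT-PCR. Mean ± SD, ≥3 experiments.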

[7] = biological target: Angiotensin-converting enzyme (Oryctolagus cuniculus) (UniProt P12822); experiment: Inhibition of rabbit ACE at 10 uM
Chain of Angiotensin-converting enzyme (Oryctolagus cuniculus) (P12822 whole entry): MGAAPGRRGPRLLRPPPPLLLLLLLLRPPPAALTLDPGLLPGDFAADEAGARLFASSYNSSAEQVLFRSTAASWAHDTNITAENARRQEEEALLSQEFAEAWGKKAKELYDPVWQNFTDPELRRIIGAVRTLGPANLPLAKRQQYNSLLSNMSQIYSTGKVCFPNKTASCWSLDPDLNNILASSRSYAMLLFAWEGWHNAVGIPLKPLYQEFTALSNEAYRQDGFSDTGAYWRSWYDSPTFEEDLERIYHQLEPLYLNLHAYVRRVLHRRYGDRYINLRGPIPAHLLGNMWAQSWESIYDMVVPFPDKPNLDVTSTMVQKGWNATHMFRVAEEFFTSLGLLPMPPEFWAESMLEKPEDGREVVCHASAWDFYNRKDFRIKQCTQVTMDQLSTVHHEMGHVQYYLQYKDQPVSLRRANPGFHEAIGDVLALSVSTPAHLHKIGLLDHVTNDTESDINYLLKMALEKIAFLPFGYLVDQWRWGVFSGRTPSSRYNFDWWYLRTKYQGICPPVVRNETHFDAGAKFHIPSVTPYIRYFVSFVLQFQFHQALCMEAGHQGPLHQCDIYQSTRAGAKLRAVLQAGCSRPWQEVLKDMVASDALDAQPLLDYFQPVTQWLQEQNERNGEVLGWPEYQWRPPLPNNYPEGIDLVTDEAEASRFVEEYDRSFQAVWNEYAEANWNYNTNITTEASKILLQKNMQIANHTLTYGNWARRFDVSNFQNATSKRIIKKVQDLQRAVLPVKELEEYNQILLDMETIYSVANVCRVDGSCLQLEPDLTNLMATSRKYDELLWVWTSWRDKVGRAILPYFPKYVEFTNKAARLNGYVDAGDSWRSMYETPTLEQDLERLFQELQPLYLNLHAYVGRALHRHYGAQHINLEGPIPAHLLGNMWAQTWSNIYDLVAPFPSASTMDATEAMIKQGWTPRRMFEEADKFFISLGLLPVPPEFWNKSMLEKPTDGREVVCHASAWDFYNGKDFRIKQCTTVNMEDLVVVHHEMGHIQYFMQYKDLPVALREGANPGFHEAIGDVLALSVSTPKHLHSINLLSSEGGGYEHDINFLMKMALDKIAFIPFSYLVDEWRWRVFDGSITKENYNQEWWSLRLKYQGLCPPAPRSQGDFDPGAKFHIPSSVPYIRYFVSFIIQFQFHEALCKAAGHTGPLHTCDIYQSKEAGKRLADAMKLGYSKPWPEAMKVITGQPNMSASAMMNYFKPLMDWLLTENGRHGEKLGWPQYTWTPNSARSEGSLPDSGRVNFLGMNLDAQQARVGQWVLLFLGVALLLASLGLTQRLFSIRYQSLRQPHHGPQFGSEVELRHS

Cavia porcellus = organism: Cavia porcellus; experiment: Inhibition of guinea pig adenosine transporter at 10 uM
Caspase-4 (Homo sapiens) = Caspase-4 (Homo sapiens) (UniProt P49662); experiment: Inhibition of human caspase-4 at 10 uM
Chain of Caspase-4 (Homo sapiens) (P49662 81-270 limits assumed): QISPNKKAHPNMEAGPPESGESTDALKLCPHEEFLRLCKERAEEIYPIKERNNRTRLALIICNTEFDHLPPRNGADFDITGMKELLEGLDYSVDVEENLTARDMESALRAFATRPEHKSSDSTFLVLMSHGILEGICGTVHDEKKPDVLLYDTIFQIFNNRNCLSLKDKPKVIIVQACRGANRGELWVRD
Chain of Caspase-4 (Homo sapiens) (P49662 290-377 limits assumed): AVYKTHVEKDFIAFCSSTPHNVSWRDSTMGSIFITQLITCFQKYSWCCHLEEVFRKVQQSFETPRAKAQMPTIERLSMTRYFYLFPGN

[8] = biological target: Sodium-dependent noradrenaline transporter (Homo sapiens) (UniProt P23975); experiment: Inhibition of human norepinephrine transporter at 10 uM
[9] = Mean retention time in Sprague-Dawley rat at 5 mg/kg, po; type: ADME, organism-based, Sparague-Dawley; design: dose 5 mg/kg, route oral; conditions: in vivo
In short: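 Male Sprague-Dawley rats (275-300 g), fasted overnight with 10% dextrose water. Single oral dose in 0.5% Methocel/0.3% Tween 80 at 10 ml/kg. Carotid-cannula blood taken 0-8 h, with plasma from 3 rats pooled per time point. Solid-phase extraction, then LC-MS/MS at m/z 869.3 (LOQ 10 nM). Noncompartmental analysis.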

Rattus norvegicus [10] = organism: Rattus norvegicus; experiment: Inhibition of rat sodium channel site 2 at 10 uM
Rattus norvegicus [11] = organism: Rattus norvegicus; experiment: Inhibition of rat GABA-A receptor, benzodiazepine central at 10 uM
Rattus norvegicus [12] = organism: Rattus norvegicus; experiment: Inhibition of rat GABA-A receptor, chloride channel at 10 uM
[13] = biological target: Neprilysin (Rattus norvegicus) (UniProt P07861); experiment: Inhibition of rat neutral endopeptidase at 10 uM
[14] = biological target: 72 kDa type IV collagenase (Homo sapiens) (UniProt P08253); experiment: Inhibition of human MMP-2 at 10 uM
Chain of 72 kDa type IV collagenase (Homo sapiens) (P08253 110-660 limits assumed): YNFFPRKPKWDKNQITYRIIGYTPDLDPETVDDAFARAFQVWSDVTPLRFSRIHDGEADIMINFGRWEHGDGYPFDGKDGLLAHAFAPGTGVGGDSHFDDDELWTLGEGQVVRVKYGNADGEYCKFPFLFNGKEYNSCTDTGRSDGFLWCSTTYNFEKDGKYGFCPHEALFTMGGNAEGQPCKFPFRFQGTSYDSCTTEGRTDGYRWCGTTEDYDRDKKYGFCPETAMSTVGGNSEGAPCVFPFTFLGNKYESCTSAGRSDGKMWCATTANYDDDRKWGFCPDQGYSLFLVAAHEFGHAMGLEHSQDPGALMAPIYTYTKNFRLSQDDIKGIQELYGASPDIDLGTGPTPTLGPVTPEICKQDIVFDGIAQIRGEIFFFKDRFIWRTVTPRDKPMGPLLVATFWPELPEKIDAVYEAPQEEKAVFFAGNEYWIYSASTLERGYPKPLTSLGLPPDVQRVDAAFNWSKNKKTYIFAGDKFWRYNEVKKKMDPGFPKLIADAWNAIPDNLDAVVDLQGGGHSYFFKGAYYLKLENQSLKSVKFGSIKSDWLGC

[15] = biological target: Cathepsin D (Homo sapiens) (UniProt P07339); experiment: Inhibition of human cathepsin D; conditions: concentration not given here
Chain of Cathepsin D (Homo sapiens) (P07339 65-162 limits assumed): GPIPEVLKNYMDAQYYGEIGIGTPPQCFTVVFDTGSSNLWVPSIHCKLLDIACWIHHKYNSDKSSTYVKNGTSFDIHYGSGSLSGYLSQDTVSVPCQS
Chain of Cathepsin D (Homo sapiens) (P07339 169-412 limits assumed): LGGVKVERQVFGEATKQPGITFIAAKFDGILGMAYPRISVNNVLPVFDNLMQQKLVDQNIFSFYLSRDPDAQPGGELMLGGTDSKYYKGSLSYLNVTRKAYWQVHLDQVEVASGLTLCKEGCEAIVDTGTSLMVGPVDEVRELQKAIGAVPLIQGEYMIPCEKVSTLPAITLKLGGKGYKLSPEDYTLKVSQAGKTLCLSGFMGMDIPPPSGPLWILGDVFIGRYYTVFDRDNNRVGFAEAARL

Caspase-7 (Homo sapiens) = Caspase-7 (Homo sapiens) (UniProt P55210); experiment: Inhibition of human caspase-7 at 10 uM
Chain of Caspase-7 (Homo sapiens) (P55210 24-198 limits assumed): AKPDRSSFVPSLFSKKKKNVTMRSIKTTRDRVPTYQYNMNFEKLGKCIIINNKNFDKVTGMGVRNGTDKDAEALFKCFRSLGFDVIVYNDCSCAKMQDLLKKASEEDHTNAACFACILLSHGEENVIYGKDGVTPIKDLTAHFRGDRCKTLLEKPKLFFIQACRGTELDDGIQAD
Chain of Caspase-7 (Homo sapiens) (P55210 207-303 limits assumed): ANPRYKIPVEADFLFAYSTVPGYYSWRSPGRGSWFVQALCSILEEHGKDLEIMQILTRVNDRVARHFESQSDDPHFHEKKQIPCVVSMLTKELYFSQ

Chain of D(2) dopamine receptor (Homo sapiens) (P14416 whole entry): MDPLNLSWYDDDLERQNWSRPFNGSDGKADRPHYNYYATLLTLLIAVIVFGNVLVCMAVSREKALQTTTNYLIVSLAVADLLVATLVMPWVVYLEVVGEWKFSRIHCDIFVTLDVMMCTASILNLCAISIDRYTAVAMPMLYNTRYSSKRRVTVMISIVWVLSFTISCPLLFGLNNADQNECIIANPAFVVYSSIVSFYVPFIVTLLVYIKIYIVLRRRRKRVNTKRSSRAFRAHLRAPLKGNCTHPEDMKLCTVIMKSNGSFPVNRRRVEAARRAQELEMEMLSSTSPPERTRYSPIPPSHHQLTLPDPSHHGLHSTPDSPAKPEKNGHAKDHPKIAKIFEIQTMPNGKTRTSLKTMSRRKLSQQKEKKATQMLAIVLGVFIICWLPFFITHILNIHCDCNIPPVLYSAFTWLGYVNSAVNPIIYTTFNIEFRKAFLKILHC
Chain of Caspase-1 (Homo sapiens) (P29466 120-297 limits assumed): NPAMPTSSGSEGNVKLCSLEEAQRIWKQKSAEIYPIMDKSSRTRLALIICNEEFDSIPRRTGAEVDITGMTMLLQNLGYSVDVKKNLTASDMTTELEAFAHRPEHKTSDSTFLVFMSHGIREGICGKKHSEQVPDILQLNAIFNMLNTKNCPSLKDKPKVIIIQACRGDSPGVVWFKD
Chain of Caspase-1 (Homo sapiens) (P29466 317-404 limits assumed): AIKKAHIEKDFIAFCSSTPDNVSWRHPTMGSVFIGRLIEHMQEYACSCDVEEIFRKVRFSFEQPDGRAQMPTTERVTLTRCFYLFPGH

## C=C[C@@H]1C[C@]1(NC(=O)[C@@H]1C[C@@H](Oc2cc(-c3csc(NC(=O)C(C)C)n3)nc3c(Br)c(OC)ccc23)CN1C(=O)[C@@H](NC(=O)OC1CCCC1)C(C)(C)C)C(=O)O
[1]
  inhibition: 10%
Caspase-1 (Homo sapiens)
  inhibition: 13%
Homo sapiens
  inhibition: 5%
[2]
  inhibition: 74%
[3]
  inhibition: 18%
[4]
  Cmax: 410 nM
[5]
  Cmax: 3.8 µM
Trypsin (Homo sapiens)
  inhibition: 2%
Huh-7
  CC50: 30 µM
[6]
  inhibition: 20%
Hepatitis C virus
  EC50: 43 nM
[7]
  inhibition: 5%
Cavia porcellus
  inhibition: 23%
Caspase-4 (Homo sapiens)
  inhibition: 33%
[8]
  inhibition: 20%
[9]
  MRT: 3.18 h
Rattus norvegicus [10]
  inhibition: 12%
Rattus norvegicus [11]
  inhibition: 12%
Rattus norvegicus [12]
  inhibition: 28%
[13]
  inhibition: 11%
[14]
  inhibition: 10%
[15]
  inhibition: 43%
Caspase-7 (Homo sapiens)
  inhibition: 28%
